Experimental data from ChEMBL document CHEMBL2203196, “Synthesis, antiproliferative and apoptotic activities of N-(6(4)-indazolyl)-benzenesulfonamide derivatives as potential anticancer agents” (Eur J Med Chem, 2012).
Active and inactive are the calls of the source. The calls are words filed in the database; no cut-off is given here.

Columns and labels:
P388 [1] = assay: Cytotoxicity against mouse P388 cells after 72 hrs by MTT assay; format: functional, cell-based; details: P388, 72 h
Summary of the method: (§1)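 Cells plated at 900–1800/well for exponential growth, centrifuged 275 g 2 min, left 6–8 h, then exposed 72 h to at least 5 concentrations (1:10 serial dilutions) in duplicate; MTT read-out; IC₅₀ from single concentration–response curves; mean ± SD of 3–9 experiments.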

P388 [2] = assay: Induction of apoptosis in mouse P388 cells assessed as change in nuclear morphology at 0.97 to 957 uM after 3 days by DAPI staining-based fluorescence microscopy relative to control; format: functional
Summary of the method: (§2)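 Cells plated at 5000–10000/well, left 6–8 h, then treated at MTT-derived IC₅₀ or IC₉₀; washed in cold PBS, fixed in 70% ethanol at 4 °C, stained with DAPI just before microscopy; percent apoptotic segmented nuclei scored against untreated controls; mean ± SD of 4–6 data.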

A2780 [3] = assay: Cell cycle arrest in human A2780 cells assessed as accumulation at G0/G1 phase at IC50 after 72 hrs by propidium iodide staining-based FACS flow cytometry (reference value: 51 +/- 6.2 %); format: functional
A2780 [4] = assay: Cell cycle arrest in human A2780 cells assessed as accumulation at G0/G1 phase at 6.8 to 102.3 uM after 72 hrs by propidium iodide staining-based FACS flow cytometry (reference value: 51 +/- 6.2 %); format: functional
A2780 [5] = assay: Cytotoxicity against human A2780 cells after 72 hrs by MTT assay; format: functional, cell-based; details: A2780, 72 h; summary of the method: as §1
A549 [6] = assay: Induction of apoptosis in human A549 cells assessed as change in nuclear morphology at 0.97 to 957 uM after 3 days by DAPI staining-based fluorescence microscopy relative to control; format: functional; summary of the method: as §2
A2780 [7] = assay: Induction of apoptosis in human A2780 cells assessed as change in nuclear morphology at > 200 uM after 3 days by DAPI staining-based fluorescence microscopy relative to control; format: functional; summary of the method: as §2
A2780 [8] = assay: Cell cycle arrest in human A2780 cells assessed as cells with > 4n chromosomes at 6.8 to 102.3 uM after 72 hrs by propidium iodide staining-based FACS flow cytometry; format: functional
A2780 [9] = assay: Upregulation of p53 expression in human A2780 cells at IC50 after 24 hrs by Western blot analysis; format: functional, cell-based
Summary of the method: (§3)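 A2780 cells treated at IC₅₀ and harvested at 24, 48, 72 h; lysed 30 min at 4 °C in 1% Triton X-100, 0.15 M NaCl, 10 mM Tris pH 7.4 with protease inhibitors; Bradford protein assay; 50 µg protein resolved on 12% SDS-PAGE, transferred to nitrocellulose, Ponceau S loading check, blocked overnight 2% BSA in TBST at 4 °C, probed for p53 or bax.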

A2780 [10] = assay: Induction of apoptosis in human A2780 cells assessed as change in nuclear morphology at IC50 after 3 days by DAPI staining-based fluorescence microscopy relative to control; format: functional; summary of the method: as §2
A2780 [11] = assay: Cell cycle arrest in human A2780 cells assessed as accumulation at S phase at IC50 after 72 hrs by propidium iodide staining-based FACS flow cytometry (reference value: 25.9 +/- 4.7 %); format: functional
A549 [12] = assay: Induction of apoptosis in human A549 cells assessed as change in nuclear morphology at IC50 after 3 days by DAPI staining-based fluorescence microscopy relative to control; format: functional; summary of the method: as §2
P388 [13] = assay: Induction of apoptosis in mouse P388 cells assessed as change in nuclear morphology at IC50 after 3 days by DAPI staining-based fluorescence microscopy relative to control; format: functional; summary of the method: as §2
A2780 [14] = assay: Cell cycle arrest in human A2780 cells assessed as accumulation at G2/M phase at 6.8 to 102.3 uM after 72 hrs by propidium iodide staining-based FACS flow cytometry (reference value: 23.1 +/- 2.5 %); format: functional
A2780 [15] = assay: Upregulation of Bax expression in human A2780 cells at IC50 after 48 hrs by Western blot analysis; format: functional, cell-based; summary of the method: as §3
A2780 [16] = assay: Cell cycle arrest in human A2780 cells assessed as accumulation at S phase at 6.8 to 102.3 uM after 72 hrs by propidium iodide staining-based FACS flow cytometry (reference value: 25.9 +/- 4.7 %); format: functional
A2780 [17] = assay: Cell cycle arrest in human A2780 cells assessed as accumulation at G2/M phase at IC50 after 72 hrs by propidium iodide staining-based FACS flow cytometry (reference value: 23.1 +/- 2.5 %); format: functional
A549 [18] = assay: Cytotoxicity against human A549 cells after 72 hrs by MTT assay; format: functional, cell-based; details: A549, 72 h; summary of the method: as §1
A549 [19] = assay: Induction of apoptosis in human A549 cells assessed as change in nuclear morphology at > 200 uM after 3 days by DAPI staining-based fluorescence microscopy relative to control; format: functional; summary of the method: as §2
A2780 [20] = assay: Induction of apoptosis in human A2780 cells assessed as change in nuclear morphology at 0.97 to 957 uM after 3 days by DAPI staining-based fluorescence microscopy relative to control; format: functional; summary of the method: as §2

Structure (SMILES)	IC50 (P388 [1]) [µM]	Activity (P388 [2]) [%]	Activity (A2780 [3]) [%]	Activity (A2780 [4]) [%]	IC50 (A2780 [5]) [µM]	Activity (A549 [6]) [%]	Activity (A2780 [7]) [%]	Activity (A2780 [8]) [%]	Activity (A2780 [9])	Activity (A2780 [10]) [%]	Activity (A2780 [11]) [%]	Activity (A549 [12]) [%]	Activity (P388 [13]) [%]	Activity (A2780 [14]) [%]	Activity (A2780 [15])	Activity (A2780 [16]) [%]	Activity (A2780 [17]) [%]	IC50 (A549 [18]) [µM]	Activity (A549 [19]) [%]	Activity (A2780 [20]) [%]
CCOc1ccc(NS(=O)(=O)c2ccc(C)cc2)c2[nH]ncc12	5.7	56	53.7	8.9	8	24.9	27	11.6	Active	12.5	12.6	18.8	19	71.4	Active	8.2	33.7	25.1		
Cc1ccc(S(=O)(=O)Nc2ccc3c(Br)n[nH]c3c2)cc1	66.6				101													> 100		
C=CCn1cc2ccc(NS(=O)(=O)c3ccc(C)cc3)c(OCC)c2n1	68.9				> 100													> 100		
Cc1ccc(S(=O)(=O)Nc2ccc3c[nH]nc3c2)cc1	71.3				86.6													> 100		
C=CCn1cc2ccc(NS(=O)(=O)c3ccc(C)cc3)cc2n1	4.41	68.7	66	10.8	4.89		66.5	11.1	Active	19.3	9.8	51.2	30	72.7	Active	5.5	24.2	11.9	29.2	
C=CCn1ncc2c(NS(=O)(=O)c3ccc(C)cc3)ccc(OCC)c21	51.8				61.6													100		
Cc1ccc(S(=O)(=O)Nc2cccc3[nH]ncc23)cc1	85.5				> 100													> 100		
CCOc1ccc(NS(=O)(=O)c2ccc(C)cc2)c2cn[nH]c12	43.5				55.1													58.5		
Cc1ccc(S(=O)(=O)Nc2ccc3c(Br)nn(S(=O)(=O)c4ccc(C)cc4)c3c2)cc1	51.3				74.7													104		
CCOc1ccc(NS(=O)(=O)c2ccc(OC)cc2)c2c(Cl)n[nH]c12	0.58	98	62.7	10.8	1.23	64.5		11.3	Active	23.3	10.4	34.8	47.3	69.6	Active	8.4	26.9	5.83		36.8
CCOc1ccc(NS(=O)(=O)c2ccc(C)cc2)c2cn(C)nc12	4.19	94.3	43.5	9.9	8.34		51.5	12		33.5	27.3	22.3	10.3	64.5		13.7	29.3	14.4	54.3	
CCOc1ccc(NS(=O)(=O)c2ccc(C)cc2)c2c(Br)n[nH]c12	5.21	87.5	61.5	10.2	10.5	32.3		8.1	Active	12.8	14.2	2.8	9.8	71.5	Active	10.3	24.3	17.5		34.3
Cc1ccc(S(=O)(=O)Nc2cccc3[nH]nc(Br)c23)cc1	53.9				70.9													82.4		
COc1ccc(S(=O)(=O)Nc2cccc3[nH]nc(Cl)c23)cc1	0.5	74	56.1	9.4	0.86	70.8		12.8	Active	23.6	18	34.3	11.5	70.1	Active	7.8	25.9	1.83		46.6
Cc1ccc(S(=O)(=O)Nc2cccc3c2cnn3C)cc1	3.4	91.3	65	9.1	6.62		24	6.8	Active	7.3	11.3	28	37.3	69.2	inactive	15	23.7	6.88	41.2	
